One assay has as its system FGF receptors. The note with it: cited from earlier work.
The test system of assay [1] is ERK1/2 pathway in lymphatic endothelial cells (LECs). Description: ERK1/2 phosphorylation in lymphatic endothelial cells. Format: cell-based, human. To be noted: growth factor 100 ng/ml, 10 min, 37°C, 1% DMSO, heparin 10 U/ml. The gist of the method:
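Human dermal lymphatic microvascular endothelial cells were cultured overnight in EBM2 with 2% FBS, then starved 18 h in EBM2 with 0.2% BSA. They were stimulated with VEGF-A, VEGF-C or FGF-1, with or without test peptide or scrambled peptide (30 μg/ml). Lysates were immunoblotted for total and phospho-ERK1/2 using infrared-dye secondaries, and the phospho/total intensity ratio was taken. Two experiments were run; ANOVA with Tukey.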

The target of the next assay is T1, VEGFR-3 (Mus musculus, UniProt P35917).
T1 sequence (P35917 25-770): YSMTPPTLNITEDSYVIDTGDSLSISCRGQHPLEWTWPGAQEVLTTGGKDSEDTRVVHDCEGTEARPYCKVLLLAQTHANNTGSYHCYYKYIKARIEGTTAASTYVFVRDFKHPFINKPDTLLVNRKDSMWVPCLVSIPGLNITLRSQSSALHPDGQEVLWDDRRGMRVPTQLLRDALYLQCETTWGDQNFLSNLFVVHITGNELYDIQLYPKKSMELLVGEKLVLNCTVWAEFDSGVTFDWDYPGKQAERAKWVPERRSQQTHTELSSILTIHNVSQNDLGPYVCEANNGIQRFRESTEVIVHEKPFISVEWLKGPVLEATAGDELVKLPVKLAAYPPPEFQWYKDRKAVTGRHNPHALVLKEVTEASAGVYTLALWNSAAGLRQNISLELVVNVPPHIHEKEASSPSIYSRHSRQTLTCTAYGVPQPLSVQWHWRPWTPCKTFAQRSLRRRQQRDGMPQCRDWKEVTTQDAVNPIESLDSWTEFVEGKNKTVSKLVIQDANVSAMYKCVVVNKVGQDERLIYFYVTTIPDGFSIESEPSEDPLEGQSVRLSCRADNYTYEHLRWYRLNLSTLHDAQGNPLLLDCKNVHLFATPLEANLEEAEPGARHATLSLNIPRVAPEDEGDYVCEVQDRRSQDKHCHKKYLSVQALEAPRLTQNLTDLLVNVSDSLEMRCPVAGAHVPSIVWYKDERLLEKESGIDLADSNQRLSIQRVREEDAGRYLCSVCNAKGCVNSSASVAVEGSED
Description: competition assay, binding of phage PCAIWF to immobilized VEGFR-3.

The next assay relates to mouse VEGFR-3. Description: phage binding assay, immobilized mouse VEGFR-3. The note with it: 10^8 TU in 50 μl PBS, 2 hours, room temperature; control insertless phage Fd; colony count or phage-FLISA; triplicate plating.
A further assay relates to human VEGFR-3. Description: phage binding assay, immobilized human VEGFR-3. To be noted: 10^8 TU in 50 μl PBS, 2 hours, room temperature; control insertless phage Fd; colony count or phage-FLISA; triplicate plating.
Assay [2] concerns the target T2, recombinant IgD2-3 domains of human VEGFR-3 (human, UniProt P35916 136-332).
T2 sequence: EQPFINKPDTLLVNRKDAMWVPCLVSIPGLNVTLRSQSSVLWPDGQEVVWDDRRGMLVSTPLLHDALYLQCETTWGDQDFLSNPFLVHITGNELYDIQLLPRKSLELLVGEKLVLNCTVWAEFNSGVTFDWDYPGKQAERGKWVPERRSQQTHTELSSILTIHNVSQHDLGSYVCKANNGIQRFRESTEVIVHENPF
Nature of the assay: ELISA.

Assay [3] has as its target T3, recombinant IgD2 domain of human VEGFR-3 (human, UniProt P35916 136-229).
T3 sequence: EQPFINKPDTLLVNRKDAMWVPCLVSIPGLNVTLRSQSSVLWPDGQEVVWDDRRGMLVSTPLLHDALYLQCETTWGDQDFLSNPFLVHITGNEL
Description: ELISA.

Assay [4] addresses T4, human VEGFR-3 extracellular domain (Fc fusion) (human, UniProt P35916 25-775).
T4 sequence: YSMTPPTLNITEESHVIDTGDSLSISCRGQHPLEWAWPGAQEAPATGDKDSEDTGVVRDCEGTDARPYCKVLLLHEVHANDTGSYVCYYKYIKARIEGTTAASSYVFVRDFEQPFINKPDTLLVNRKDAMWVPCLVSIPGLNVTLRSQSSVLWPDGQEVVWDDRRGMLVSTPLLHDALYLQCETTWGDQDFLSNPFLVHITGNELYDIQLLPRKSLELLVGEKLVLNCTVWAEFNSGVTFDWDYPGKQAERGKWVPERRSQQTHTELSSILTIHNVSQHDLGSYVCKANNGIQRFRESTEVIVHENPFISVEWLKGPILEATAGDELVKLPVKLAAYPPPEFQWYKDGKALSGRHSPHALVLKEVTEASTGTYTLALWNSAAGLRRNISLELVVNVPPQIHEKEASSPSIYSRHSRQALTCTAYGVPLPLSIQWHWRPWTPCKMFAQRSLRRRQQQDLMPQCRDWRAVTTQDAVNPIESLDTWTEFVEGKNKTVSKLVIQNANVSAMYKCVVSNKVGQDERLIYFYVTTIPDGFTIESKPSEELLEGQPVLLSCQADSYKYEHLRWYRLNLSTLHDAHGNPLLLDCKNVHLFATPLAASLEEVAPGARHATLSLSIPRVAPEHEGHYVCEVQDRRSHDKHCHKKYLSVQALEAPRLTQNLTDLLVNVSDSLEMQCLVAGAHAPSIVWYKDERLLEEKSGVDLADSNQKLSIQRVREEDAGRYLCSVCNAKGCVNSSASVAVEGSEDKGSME
Description: ELISA. (In an ELISA, binding on a coated surface is turned into a signal by an enzyme label.)

Assay [5] deals with T4, human VEGFR-3 extracellular domain (Fc …). Nature of the assay: phage binding assay.
The target in assay [6] is T5, recombinant mouse VEGFR-3/Fc (mouse, UniProt P35917 25-770).
T5 sequence: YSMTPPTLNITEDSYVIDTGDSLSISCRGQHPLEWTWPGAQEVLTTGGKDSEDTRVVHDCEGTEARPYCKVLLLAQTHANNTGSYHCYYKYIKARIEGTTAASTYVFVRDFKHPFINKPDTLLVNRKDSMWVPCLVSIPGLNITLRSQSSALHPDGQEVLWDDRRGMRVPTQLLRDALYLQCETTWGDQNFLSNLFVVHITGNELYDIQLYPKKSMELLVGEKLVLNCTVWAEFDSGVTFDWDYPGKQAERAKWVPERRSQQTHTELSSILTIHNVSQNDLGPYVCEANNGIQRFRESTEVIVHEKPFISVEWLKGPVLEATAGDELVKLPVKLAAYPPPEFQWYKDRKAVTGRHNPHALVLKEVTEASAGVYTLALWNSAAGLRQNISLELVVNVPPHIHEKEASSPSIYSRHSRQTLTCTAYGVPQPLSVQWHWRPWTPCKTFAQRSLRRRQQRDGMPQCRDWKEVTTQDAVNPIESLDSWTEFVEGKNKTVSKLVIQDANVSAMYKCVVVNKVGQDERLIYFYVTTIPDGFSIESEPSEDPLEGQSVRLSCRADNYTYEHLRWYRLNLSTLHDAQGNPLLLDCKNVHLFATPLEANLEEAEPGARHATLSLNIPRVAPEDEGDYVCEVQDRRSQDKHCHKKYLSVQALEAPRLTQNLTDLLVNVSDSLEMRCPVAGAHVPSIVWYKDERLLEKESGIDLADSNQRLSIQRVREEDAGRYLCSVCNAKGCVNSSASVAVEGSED
Description: phage binding assay.

The target in assay [7] is human VEGFR-1 extracellular domain (Fc fusion) (human, UniProt P17948 27-758). Description: ELISA.
Assay [8] has as its target human VEGFR-2 extracellular domain (Fc fusion) (human, UniProt P35968 20-764). Nature of the assay: ELISA.
In a further assay the test system is human VEGFR-1. Nature of the assay: FLISA binding assay, NRP-2 to VEGFR-1. To be noted: rat NRP-2, FLISA. The gist of the method:
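Human VEGFR-1 extracellular domain coated at 200 ng per well in PBS overnight at 4°C, then blocked with Odyssey blocking buffer. Wells incubated with NRP-1 or NRP-2 in PBS with 10% (v/v) DMSO and 10% blocking buffer, with or without peptide (100 μg/ml). Bound NRP detected with goat anti-NRP-1 or anti-NRP-2 serum (1:100), then IRDye 680LT anti-goat, by infrared scanning. Duplicate wells; ANOVA with Tukey.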

Ends that are not written are not given here.

Sequence of human VEGFR-2 extracellular domain (Fc fusion) (P35968 20-764): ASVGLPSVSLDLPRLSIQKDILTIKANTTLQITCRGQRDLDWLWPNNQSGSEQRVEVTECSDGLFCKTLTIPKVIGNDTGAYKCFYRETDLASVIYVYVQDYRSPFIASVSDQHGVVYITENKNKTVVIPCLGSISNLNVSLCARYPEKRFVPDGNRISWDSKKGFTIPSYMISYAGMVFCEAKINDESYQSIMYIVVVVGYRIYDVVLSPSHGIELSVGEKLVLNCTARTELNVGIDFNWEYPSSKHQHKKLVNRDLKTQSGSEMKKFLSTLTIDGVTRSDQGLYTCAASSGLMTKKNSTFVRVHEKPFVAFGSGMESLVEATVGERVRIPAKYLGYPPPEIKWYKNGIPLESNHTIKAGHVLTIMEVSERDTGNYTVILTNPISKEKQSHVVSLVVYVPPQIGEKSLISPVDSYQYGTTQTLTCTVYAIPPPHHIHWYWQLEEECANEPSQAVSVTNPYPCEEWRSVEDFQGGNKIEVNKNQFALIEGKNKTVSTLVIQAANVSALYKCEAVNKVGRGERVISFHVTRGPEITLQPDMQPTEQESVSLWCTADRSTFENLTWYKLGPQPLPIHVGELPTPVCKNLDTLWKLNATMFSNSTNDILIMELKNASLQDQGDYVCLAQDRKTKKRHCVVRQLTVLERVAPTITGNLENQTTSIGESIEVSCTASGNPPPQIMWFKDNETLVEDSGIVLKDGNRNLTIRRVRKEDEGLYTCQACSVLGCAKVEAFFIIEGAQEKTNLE
Sequence of human VEGFR-1 extracellular domain (Fc fusion) (P17948 27-758): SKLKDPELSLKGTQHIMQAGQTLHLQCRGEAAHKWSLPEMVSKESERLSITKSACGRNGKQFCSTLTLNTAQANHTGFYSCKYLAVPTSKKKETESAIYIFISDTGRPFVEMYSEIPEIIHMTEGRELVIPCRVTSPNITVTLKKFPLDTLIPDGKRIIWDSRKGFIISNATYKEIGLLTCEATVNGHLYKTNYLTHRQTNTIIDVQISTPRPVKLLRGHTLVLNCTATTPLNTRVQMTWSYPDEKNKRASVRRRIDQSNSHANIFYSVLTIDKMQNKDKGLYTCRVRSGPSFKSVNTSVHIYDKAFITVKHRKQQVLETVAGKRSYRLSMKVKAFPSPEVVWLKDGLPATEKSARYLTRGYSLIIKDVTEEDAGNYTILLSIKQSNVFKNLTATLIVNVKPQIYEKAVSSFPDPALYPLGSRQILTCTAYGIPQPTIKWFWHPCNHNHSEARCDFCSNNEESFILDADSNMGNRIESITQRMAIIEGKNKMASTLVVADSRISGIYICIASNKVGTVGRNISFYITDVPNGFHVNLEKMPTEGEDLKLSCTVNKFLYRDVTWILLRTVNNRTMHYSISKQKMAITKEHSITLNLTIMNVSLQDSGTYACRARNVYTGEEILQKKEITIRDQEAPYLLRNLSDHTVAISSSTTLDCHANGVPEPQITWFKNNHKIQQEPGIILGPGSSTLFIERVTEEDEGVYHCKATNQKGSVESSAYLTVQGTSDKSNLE

Turning to `COc1c(C)c(C(=O)c2ccc(N)c(C(=O)[O-])c2)n2ccccc12.[Na+]` [SSR128129E], in the assay on FGF receptors, the “effect on FGF receptors” value is “binds to and prevents the activation of all four FGF receptors”; the “interaction with ligand-binding domain of the FGF receptors” value is recorded as “does not interact with the ligand-binding domain of the receptors”.

Regarding “FGF-1: fibroblast growth factor, recombinant human ligand”, the “phosphorylation of ERK1/2 upon growth factor stimulation” value in [1] is “phosphorylation of ERK1/2 increases”.

One may read the IC50 as the concentration at which inhibition is half-maximal. A lower IC50 goes with greater potency in that assay. PSAIWF [PSAIWF] showed an IC50 on VEGFR-3 of about 278 µM.

Consider WVCSGG [phage WVCSGG], for which the “phage binding to mouse VEGFR-3” value in the assay with mouse VEGFR-3 was “both phages bound to mouse and human VEGFR-3”. Besides, the “phage binding to human VEGFR-3” value in the assay on human VEGFR-3 is “both phages bound to mouse and human VEGFR-3”.

For the molecule WVCSGG [synthetic peptide WVCSGG], the binding result in assay [2] and in [3] was “binds” in each case.

For PCAIWF [synthetic peptide PCAIWF], the binding result in assay [4], in assay [2] and in assay [3] was “binds” each time.

Take PCAIWF [phage PCAIWF]: the binding result in [5], in assay [6], in [2] and in assay [3] was “binds” in each case.

With PSAIWF [synthetic peptide PSAIWF], the binding result in assay [7], in [4] and in [8] was “binds” in each case.

WVCSGG [phage WVCSGG]: the binding result in [5] and in [6] was “binds” each time.

B1: NRP-2: neuropilin, co-receptor for VEGF; rat NRP-2 (protein)
chain: QQDPPCGGRLNSKDAGYITSPGYPQDYPSHQNCEWVVYAPEPNQKIVLNFNPHFEIEKHDCKYDFIEIRDGDSESADLLGKHCGNIAPPTIISSGSVLYIKFTSDYARQGAGFSLRYEIFKTGSEDCSKNFTSPNGTIESPGFPEKYPHNLDCTFTILAKPRMEIILQFLTFDLEHDPLQVGEGDCKYDWLDIWDGIPHVGPLIGKYCGTKTPSKLRSSTGILSLTFHTDMAVAKDGFSARYYLVHQEPPENFQCNAPLGMESGRIANEQISASSTFSDGRWTPQQSRLHGDDNGWTPNVDSNKEYLQVDLRFLTMLTAIATQGAISRETQKGYYVKSYKLEVSTNGEDWMVYRHGKNHKVFQANNDATELVLNKLHTPLLTRFIRIRPQTWHLGIALRLELFGCRVTDAPCSNMLGMLSGLIADTQISASSTREYLWSPSAARLVSSRSGWFPRNPQAQPGEEWLQVDLGTPKTVKGVIIQGARGGDSITAMEARAFVRKFKVSYSLNGKDWEYIQDPRTQQPKLFEGNMHYDTPDIRRFEPVPAQYVRVYPERWSPAGIGMRLEVLGCDWTDSKPTVETLGPTVKSEETTTPYPMDEDATECGENCSFEDDKDLQLPSGFNCNFDFPEETCGWMYDRAKWLQSTWISSANPNDRTFPDDKNFLKLQSDGGREGQFGRLISPPVHLPRSPVCMEFQYQAMGGHGVALQVVREARQESKLLWVIREDQGSEWKHGRIILPSYDMEYQIVFEGVIGKGRSGEISIDDIRISTDVPLENCMEPISAFAVDIPEIHGGEGYEDEIDDDYEGDWNNSSSTSGAGSPSSGKEKSWLYTLDP
B1: the “NRP-2 binding to VEGFR-1” value in the assay with human VEGFR-1 was “strong interaction”.

Source of the values: article PMC5091360 (Science Advances, 2016).
